pEC50: −log10 of the molar value. The source made the active and inactive calls. No cut-off for these calls is given here.
How the values were obtained:
[1] = target: T1, Peroxisome proliferator-activated receptor gamma (Homo sapiens) (UniProt P37231); test: Agonist activity at GAL4-tagged human PPARgamma ligand binding domain expressed in HepG2 cells assessed as transactivation after 20 hrs by beta-galactosidase reporter gene assay relative to pioglitazone; format: cell-based
T1 sequence (whole entry): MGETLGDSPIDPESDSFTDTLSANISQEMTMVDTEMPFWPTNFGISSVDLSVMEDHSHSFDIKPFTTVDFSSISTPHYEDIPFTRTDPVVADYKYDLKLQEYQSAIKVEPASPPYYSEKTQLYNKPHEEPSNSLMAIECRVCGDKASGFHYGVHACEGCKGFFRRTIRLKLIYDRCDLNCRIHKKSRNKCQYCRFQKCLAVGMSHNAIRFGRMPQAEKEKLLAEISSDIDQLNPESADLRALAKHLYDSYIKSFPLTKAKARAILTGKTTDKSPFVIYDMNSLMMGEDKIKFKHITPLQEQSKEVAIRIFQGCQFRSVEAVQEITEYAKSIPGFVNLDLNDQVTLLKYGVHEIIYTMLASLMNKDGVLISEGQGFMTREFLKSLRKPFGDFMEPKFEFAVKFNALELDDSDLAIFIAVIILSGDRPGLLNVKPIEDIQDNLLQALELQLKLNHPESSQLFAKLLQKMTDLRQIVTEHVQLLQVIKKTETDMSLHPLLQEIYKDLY
Summary of the method: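 HepG2 cells were cultured in MEM with 10% heat-inactivated FBS at 37 °C in 5% CO2 and seeded at 10^5 cells/well in triplicate. After 24 h they were calcium-phosphate transfected with GAL4-PPARγ LBD (30 ng), pGAL5TKpGL3 luciferase reporter (100 ng) and pCMVβgal (250 ng). Cells were treated with ligands for 20 h. Luciferase and β-galactosidase activities were measured in extracts. Pioglitazone was the reference. Experiments were run at least twice.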

[2] = target: T2, Peroxisome proliferator-activated receptor gamma (Homo sapiens, UniProt P37231); test: Agonist activity at GAL4-tagged human PPARgamma ligand binding domain expressed in HepG2 cells assessed as transactivation after 20 hrs by beta-galactosidase reporter gene assay; format: cell-based
T2 sequence (P37231 whole entry): T1 sequence (whole entry)

[3] = target: T3, Peroxisome proliferator-activated receptor alpha (Homo sapiens, UniProt Q07869); test: Agonist activity at GAL4-tagged human PPARalpha ligand binding domain expressed in HepG2 cells assessed as transactivation after 20 hrs by beta-galactosidase reporter gene assay; format: cell-based
T3 sequence (Q07869 whole entry): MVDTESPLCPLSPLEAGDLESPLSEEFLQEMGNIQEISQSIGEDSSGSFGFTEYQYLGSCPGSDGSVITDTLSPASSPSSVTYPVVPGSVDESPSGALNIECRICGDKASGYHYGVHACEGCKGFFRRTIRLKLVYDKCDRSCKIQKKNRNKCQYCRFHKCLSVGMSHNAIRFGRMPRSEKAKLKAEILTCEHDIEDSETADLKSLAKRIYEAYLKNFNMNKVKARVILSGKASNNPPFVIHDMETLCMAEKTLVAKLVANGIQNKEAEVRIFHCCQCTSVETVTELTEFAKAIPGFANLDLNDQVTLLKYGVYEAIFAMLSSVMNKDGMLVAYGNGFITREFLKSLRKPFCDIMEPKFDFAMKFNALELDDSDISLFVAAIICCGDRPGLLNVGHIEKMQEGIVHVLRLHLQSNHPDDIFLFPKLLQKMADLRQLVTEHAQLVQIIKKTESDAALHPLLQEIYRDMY
Summary of the method: (§1)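 HepG2 cells were grown in MEM with 10% heat-inactivated FBS and penicillin/streptomycin at 37 °C in 5% CO2. They were seeded at 10^5 cells/well in triplicate and calcium-phosphate transfected 24 h later with GAL4-PPARα LBD (30 ng), pGAL5TKpGL3 luciferase reporter (100 ng) and pCMVβgal (250 ng). Ligands were applied for 20 h. Luciferase was read with β-galactosidase measured alongside. Experiments were repeated at least twice.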

[4] = target: T4, Peroxisome proliferator-activated receptor alpha (Homo sapiens) (UniProt Q07869); test: Agonist activity at GAL4-tagged human PPARalpha ligand binding domain expressed in HepG2 cells assessed as transactivation after 20 hrs by beta-galactosidase reporter gene assay relative to Wy-14643; format: cell-based
T4 sequence (whole entry): T3 sequence (Q07869 whole entry)
Summary of the method: as §1, with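 “alongside. Wy-14,643 was the reference.” for “alongside.”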

[5] = target: T4, Peroxisome proliferator-activated receptor alpha (Homo sapiens); settings: HepG2, 5 to 10 uM
[6] = target: T3, Peroxisome proliferator-activated receptor alpha; test: Agonist activity at GAL4-tagged human PPARalpha ligand binding domain expressed in HepG2 cells assessed as transactivation at 5 to 10 uM after 20 hrs by beta-galactosidase reporter gene assay; format: cell-based
[7] = target: T1, Peroxisome proliferator-activated receptor gamma (Homo sapiens); settings: HepG2, 5 to 10 uM
[8] = target: T2, Peroxisome proliferator-activated receptor gamma; test: Agonist activity at GAL4-tagged human PPARgamma ligand binding domain expressed in HepG2 cells assessed as transactivation at 5 to 10 uM after 20 hrs by beta-galactosidase reporter gene assay; format: cell-based

Compound	Emax [1]	pEC50 [2]	pEC50 [3]	Emax [4]	Emax [5]	EC50 [6]	Emax [7]	EC50 [8]
O=C(O)C(Cc1ccc(Cl)cc1)Oc1ccc(Cl)cc1F (racemic)	69%	6.05	5.85	76%	–	–	–	–
O=C(O)C(Cc1ccccc1)Oc1ccc(Cl)c(C(F)(F)F)c1 (stereo not given)	21%	5.24	5.60	59%	–	–	–	–
O=C(O)C(Oc1ccc(Cl)cc1F)c1ccc(Cl)cc1 (stereo not given)	24%	4.79	4.99	38%	–	–	–	–
O=C(O)C(Cc1ccccc1)Oc1ccc(Cl)c(F)c1 (stereo not given)	40%	4.85	5.19	51%	–	–	–	–
O=C(O)C(Oc1cccc(C(F)(F)F)c1)c1ccc(Cl)cc1 (stereo not given)	13%	5.00	–	–	inactive	Not Active	–	–
O=C(O)[C@H](Cc1ccccc1)Oc1ccc(C(F)(F)F)cc1	59%	–	–	81%	–	–	–	–
O=C(O)[C@H](Cc1ccccc1)Oc1ccc(F)cc1	58%	4.45	4.61	55%	–	–	–	–
CCc1ccc(CCOc2ccc(CC3SC(=O)NC3=O)cc2)nc1 (stereo not given) [PIOGLITAZONE]	–	–	–	–	inactive	Not Active	–	–
O=C(O)C(Cc1ccccc1)Oc1cccc(F)c1 (racemic)	33%	4.39	4.68	57%	–	–	–	–
O=C(O)C(Cc1cccc(F)c1)Oc1ccccc1C(F)(F)F (racemic)	20%	4.94	–	–	–	Not Active	–	–
O=C(O)C(Cc1ccccc1)Oc1ccccc1C(F)(F)F (racemic)	13%	4.52	–	–	–	Not Active	–	–
O=C(O)[C@H](Cc1ccccc1)Oc1ccc(Cl)cc1F	84%	5.60	5.66	101%	–	–	–	–
O=C(O)C(Cc1ccccc1F)Oc1ccc(Cl)cc1 (racemic)	59%	5.31	5.18	66%	–	–	–	–
O=C(O)[C@H](Cc1ccccc1)Oc1ccc(Cl)cc1	77%	5.02	5.31	90%	–	–	–	–
O=C(O)[C@H](Cc1ccc(Cl)cc1)Oc1ccc(Cl)cc1F	70%	6.30	6.00	76%	–	–	–	–
O=C(O)C(Cc1ccccc1)Oc1ccccc1F (racemic)	26%	4.72	4.65	36%	–	–	–	–
O=C(O)C(Oc1ccc(Cl)cc1F)c1ccccc1 (stereo not given)	11%	4.49	4.72	88%	–	–	–	–
O=C(O)C(Cc1cccc(F)c1)Oc1ccc(Cl)cc1 (racemic)	52%	5.46	5.29	65%	–	–	–	–
O=C(O)C(Cc1cccc(F)c1)Oc1ccc(Cl)cc1F (racemic)	83%	5.62	5.35	101%	–	–	–	–
O=C(O)C(Cc1ccc(F)cc1)Oc1ccc(Cl)cc1 (racemic)	57%	5.28	5.27	66%	–	–	–	–
Cc1cccc(Nc2cc(Cl)nc(SCC(=O)O)n2)c1C [PIRINIXIC ACID]	–	–	–	–	–	–	inactive	Not Active
O=C(O)[C@H](Cc1ccccc1)Oc1cccc(C(F)(F)F)c1	44%	4.80	5.01	71%	–	–	–	–

— ChEMBL document CHEMBL1955801, “Synthesis, biological evaluation and molecular investigation of fluorinated peroxisome proliferator-activated receptors α/γ dual agonists” (Bioorg Med Chem, 2012)
